This is a sample that favours compounds with a hit; in the whole collection about 2.9% have one here.
RBBP9 inh: human RBBP9 hydrolase inhibition; O75884; recombinant RBBP9, FP-Rh probe fluorescence polarization; inhibition, % at 7.94 µM; 220,000 compounds, 0.2% hits; AID 1515;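 active = inhibition above the campaign mean of all tested compounds plus 3 SD, cut at about 14% in these data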;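 also: plate controls were DMSO wells with RBBP9 for no effect and wells lacking RBBP9 protein for full effect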
Target sequence (O75884 whole entry, looked up): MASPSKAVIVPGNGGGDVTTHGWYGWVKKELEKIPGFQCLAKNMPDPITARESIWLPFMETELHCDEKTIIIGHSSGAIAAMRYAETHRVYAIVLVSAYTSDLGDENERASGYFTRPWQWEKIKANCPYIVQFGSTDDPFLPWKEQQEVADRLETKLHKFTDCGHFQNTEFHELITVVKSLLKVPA
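Controls: DMSO-treated enzyme wells and wells lacking RBBP9 | Material: RBBP9 protein | Technique: Fluorescence polarization | Replication: Single well per compound, no replicates | Buffer or medium: Tris-NaCl-Pluronic buffer, pH 8.0 | Timing: 30 min compound preincubation, 45 min probe labeling, 25 °C | Read-out basis: Percent inhibition from mP, scaled between DMSO and no-protein wells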
Hck Nef HTS: inhibitors of human Hck kinase activated by Nef; AID 463187; inhibition, % at 20 µM; 220,000 compounds, 0.68% hits; P08631; Recombinant Hck-YEEI plus Nef, Z-Lyte FRET kinase assay;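 active = Hck-Nef kinase inhibition above about 50%, limit read from the data; inactive = inhibition below that limit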;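 also: 0% = DMSO with Hck plus Nef and 100% = Hck alone without Nef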
Runt-SMMHC FRET: inhibitors of human RUNX1 Runt domain binding to CBFb-SMMHC; inhibition, % at 20 µM; Q01196+Q13951; Cerulean-Runt/Venus-CBFb-SMMHC FRET ratio 530/480, 1 h; 220,000 compounds, 0.74% hits;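 active = mean inhibition across duplicate retests at 20 µM reaching about 50%, limit read from the data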;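 also: 0% = DMSO wells and 100% = wells with excess untagged CBFb-SMMHC; inhibitors lower the FRET ratio by blocking Runt binding to CBFb-SMMHC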
PfM18AAP inh: PfM18AAP enzyme inhibition | recombinant PfM18AAP, H-Glu-NHMec fluorogenic cleavage | inhibition, % at 7.35 µM | 290,000 compounds, 1.2% hits;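 active = inhibition above the campaign mean inhibition over all tested compounds plus 3 SD, cut at about 28% in these data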;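 also: 0% = plate median of test compound wells and 100% = 2 mM ZnCl2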
RanGTP-Imp inh: inhibitors of RanGTP-importin-beta interaction, primary screen, biochemical, FRET, CFP-Ran, YFP-importin-beta, homogeneous | cell-free CFP-Ran/YFP-importin-beta FRET ratio | inhibition, % (test concentration not listed) | 300,000 compounds, 1.1% hits;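 active = more than half of the replicate wells show a fall in the fluorescence ratio signal beyond about 16%, limit read from the data, passing the limit was not always enough; inconclusive = exactly half of the replicate wells pass the set limit; inactive = fewer than half of replicates pass the limit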;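 also: 0% = DMSO wells and 100% = Ran loaded with GDP instead of GTP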
Runt-CBFb FRET: Runt domain-CBFb interaction inhibition; Q01196+Q13951; Cerulean-Runt/Venus-CBFb FRET ratio 530/480, 1 h; inhibition, % at 20 µM; 220,000 compounds, 0.46% hits; AID 1496;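 active = inhibition over about 50% at 20 µM in the single-dose screen, limit read from the data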;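 also: 0% = DMSO wells and 100% = excess unlabeled CBFb competitor control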
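System: Cerulean-labeled Runt domain protein | Quantity: 100 nM of each labeled protein | Schedule: 1 h compound exposure, room temperature | Detection: Fluorescence energy transfer, 422 nm excitation, 530/480 nm emission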
Runt-CBFb TRFRET: inhibitors of human RUNX1 Runt domain binding to CBFb. shares compounds with Runt-CBFb FRET. TR-FRET RUNX1 Runt domain-CBFb binding. inhibition, % at 20 µM. 480 compounds, 20% hits. AID 1502; in the data active = inhibition above about 40%
* hit, by the source's call; ? = inconclusive; . = not tested or not shown.

SMILES	RBBP9 inh	Hck Nef HTS	Runt-SMMHC FRET	PfM18AAP inh	RanGTP-Imp inh	Runt-CBFb FRET	Runt-CBFb TRFRET
Cc1cc(C)c2c(n1)sc1c(O)cc(=O)[nH]c12	-7	4	36	-3	0	52*	21
COc1ccc(C2c3ccc(O)cc3Oc3ncn4nc(-c5ccccn5)nc4c32)cc1 (stereo unspecified)	-9	6	.	16	?	53*	-4
CCC1CCCCN1CCCNC(=O)c1ccc(N2CCOCC2)c(NS(=O)(=O)c2ccc(OC)cc2)c1 (stereo unspecified)	-12	17	1	-3	-3	-1	.
CCC(C(=O)N1CCc2cc(OC)c(OC)cc2C1)c1ccccc1 (stereo unspecified)	0	2	1	3	1	1	.
CCOC(=O)c1ccc(N2C(=O)c3n[nH]c(C)c3C2c2cccnc2)cc1 (stereo unspecified)	-11	-1	4	8	0	0	.
CN1C(=O)C(Cl)(Cl)C(=O)c2ccccc21	-1	-5	55	38*	3	54*	5
Cc1c(C(=O)N2CCN(Cc3ccccc3)CC2)oc2c1C(=O)CC(C)(C)C2	.	.	.	7	?	.	.
COc1ccc(CCNC(=O)CCS(=O)(=O)c2ccc3c(c2)NC(=O)CO3)cc1OC	.	.	.	-4	?	.	.
COc1cccc2cc(C(=O)N3CCN(C45CC6CC(CC(C6)C4)C5)CC3)c(=O)oc12	1	-1	90	-8	53*	60*	-4
O=[N+]([O-])c1cccc(C(=S)N2CCN(c3ccccc3)CC2)c1	-7	14	24	8	1	53*	21
O=C(CNS(=O)(=O)c1ccccc1)NCC(=O)N1CCCCC1	.	.	.	-1	-2	.	.
O=C(NC1CC(=O)N(c2ccc(Cl)cc2)C1)N1CCN(C(=O)c2ccco2)CC1 (stereo unspecified)	.	.	.	.	-7	.	.
COc1cc(/C=N/n2cnn(Cc3ccccc3Cl)c2=S)cc(OC)c1OC	-9	-13	3	18	-3	6	.
Cc1ccccc1C(C(=O)NC1CCCCC1)N(C(=O)CNC(=O)c1ccco1)c1cccnc1 (stereo unspecified)	-6	21	1	-8	1	0	.
O=C(Nc1ccccc1)NC1CCCCNC1=O (stereo unspecified)	-6	15	-3	-11	-3	-1	.
Cc1cccc(NC(=S)NNc2cccc(Cl)c2)c1	.	.	.	24	3	.	.
NS(=O)(=O)c1ccc(N/C=C\C(=O)c2ccc3ccccc3c2)cc1	-14	8	-62	-3	-3	50*	44*
COc1ccc(Cc2nnc(NC(=O)Nc3ccccc3)s2)cc1OC	.	.	.	-2	0	.	.
Clc1ccc(-c2nc3ccncc3[nH]2)cc1	-4	5	20	29*	?	59*	-10
Cc1[nH]c2ccccc2c1SCC(=O)O	-7	-7	-9	-9	-4	70*	-28
CNC(=O)/C(C#N)=C/c1c(N(Cc2ccccc2)Cc2ccccc2)nc2c(C)cccn2c1=O	-12	-1	115*	2	1	62*	-14
O=C(O)c1cccc(S(=O)(=O)Nc2ccc3oc(=O)sc3c2)c1	7	-1	68*	42*	0	65*	21
CCCCN1C(=O)C(=O)N(CC(=O)N2N=C3/C(=C/c4ccco4)CCCC3C2c2ccco2)C1=O (stereo unspecified)	1	10	2	3	4	-1	.
FC(F)(F)c1cccc(N2CCN(C3CC4CCC3C4)CC2)c1 (stereo unspecified)	.	.	.	2	?	.	.
COCCOC(=O)c1c(N)n(CCCN2CCOCC2)c2nc3ccccc3nc12	-4	31	97*	5	11	51*	-4
SMILES	RBBP9 inh	Hck Nef HTS	Runt-SMMHC FRET	PfM18AAP inh	RanGTP-Imp inh	Runt-CBFb FRET	Runt-CBFb TRFRET
NC(=S)N/N=C/c1c[nH]c2ccc(OCc3ccccc3)cc12	.	.	.	27	?	.	.
COc1ccc(Nc2nc(-c3ccccc3)nc3ccccc23)cc1	.	.	.	-5	-6	.	.
O=c1oc2c(-c3cccc(F)c3)cc(O)cc2s1	3	28	9	26	-1	58*	23
Cc1ccc(C(=O)n2nnc3ccccc32)cc1[N+](=O)[O-]	-8	3	-2	-8	-8	89*	-8
COc1ccc(N/C=C2/Sc3ccccc3NC2=O)cc1	-1	26	54*	21	1	61*	14
CC(=O)c1c(C)[nH]c(C(=O)Nc2ccc(F)cc2F)c1C	.	.	.	3	-1	.	.
COc1ccccc1C(=O)NC(=O)COC(=O)c1ccc(Cl)nc1	.	.	.	.	-5	.	.
Oc1ccc(/C=N/N=C(c2ccccc2)c2ccccc2)c(O)c1O	0	-1	46	24	.	57*	63*
Cc1ccc(N/C=C2/Sc3ccccc3NC2=O)cc1	-5	-3	-8	5	-2	36	.
O=C(COc1cccc(Cl)c1Cl)Nc1ccc2c(c1)CCC2	-7	0	-13	-1	3	63*	-27
CSc1ccc(S(=O)(=O)NCC(=O)OCC(=O)N2CCCC2=O)cc1[N+](=O)[O-]	.	.	.	.	1	.	.
O=C1Nc2ccccc2S/C1=C/NCc1ccccc1Cl	-10	29	26	15	0	59*	14
CCCNC(=O)c1ccc2c(=O)c(O)c(-c3ccc(F)cc3)[nH]c2c1	.	-16	-121	.	-35	-202	.
Cc1cc(C(=O)OC(C(=O)Nc2ccc(C)c(Cl)c2)c2ccccc2)c(C)o1 (stereo unspecified)	-13	0	10	-2	-1	65*	-11
Nc1nc2ccc(S(=O)(=O)N3CCCCC3)cc2s1	3	-1	56	16	-5	56*	6
CCOc1ccccc1NC(=O)c1ccc([N+](=O)[O-])cc1	-3	12	-5	6	-1	-1	.
COc1ccccc1N1CCN(Cc2ccsc2)CC1	5	3	1	1	7	54*	-6
COc1ccc(S(=O)(=O)N(C(C)=O)c2ccc3oc(=O)sc3c2)cc1	14	0	58*	17	0	67*	16
c1ccc(C2CC(c3cccs3)=NN2c2ccccc2)cc1 (stereo unspecified)	-3	-24	84*	8	12	51*	39
COc1cc(C(=O)NC(C)c2cccc3ccccc23)cc(OC)c1OC (stereo unspecified)	.	.	.	2	-1	.	.
